Numbered stars: 1 amine (or outer) side, 2 acyl side, 3 side chain; on linkers, the order of the positions; unused ones are H or OH. Bridge positions count the residues as written; N and C are the ends. Square brackets hold non-standard residues; d marks the D form. Peptide text beside a SMILES is read from it. X1 = O=C(CC1(S[*:2])CCCCC1)[*:1]
Columns and labels:
[1] = system: Canis familiaris; experiment: Compound was tested for the maximum urine osmolality with a dose of 100 ug/kg compound in dog.; assay type: ADME, organism-based, Canis lupus familiaris; details: in vivo, 0.1 mg/kg
In short: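 Adult female mongrel dogs, lightly restrained supine, food withheld 18 h, water-loaded (tap water 5% body weight by gavage). 3% dextrose infused intravenously until Uosm below 70 mOsm/kg H2O, then matched to urine output. After 20 min baseline, indomethacin 2 mg/kg load + 3 mg/kg per h for 20 min, then single i.v. bolus 100 µg/kg or vehicle. Uosm by freezing point depression, every 10 min for 3 h; maximum Uosm, mean ±SE.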

[2] = Compound was evaluated for inhibition of vasopressin-stimulated adenylate cyclase in human medullary preparation
In short: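 Human renal medullary tissue; inhibition of vasopressin-stimulated adenylate cyclase, reported as inhibition constant Ki.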

[3] = system: Rattus norvegicus; experiment: Effective dose of compound required to lower urine osmolality to 300 mOsm/kg H2O in rat; assay type: functional
In short: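 Hydropenic rat model. ED300 (µg/kg) is the dose reducing urine osmolality from hydropenic levels to plasma osmolality level, 300 mOsm/kg H2O.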

[4] = system: Vasopressin V2 receptor (Sus scrofa); experiment: Binding affinity of compound towards Vasopressin receptor by binding [3H]LVP to pig renal medullary preparation; details: Renal medulla
[5] = system: Canis familiaris; experiment: Compound was tested for the maximum urine osmolality with a dose of 100 ug/kg compound in dog; assay type: ADME, organism-based, Canis lupus familiaris; details: in vivo, 0.1 mg/kg
In short: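 Adult female mongrel dogs, fasted 18 h with water allowed, hydrated orally with tap water (5% body weight), bladder-catheterized. 3% dextrose iv to baseline water diuresis (Uosm <70 mOsm/kg H2O). Indomethacin 2 mg/kg load + 3 mg/kg per h. Single iv bolus of 100 µg/kg peptide or vehicle. Uosm by freezing point depression every 10 min for 3 h; maximum value, mean ±SE.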

Row | K Bind [4] | Max Uosm [5] | Structure (SMILES) | Max Uosm [1] | Ki [2] | ED300 [3]
1 |  |  | CCOc1ccc(C[C@H]2NC(=O)CC3(CCCCC3)SSC[C@@H](C(=O)N3CCC[C@H]3C(=O)N[C@@H](CCCNC(=N)N)C(N)=O)NC(=O)[C@H](CC(N)=O)NC(=O)[C@H](C(C)C)NC(=O)[C@H](Cc3ccccc3)NC2=O)cc1 ([dY](Et)FVNCPR-NH2; linker N-5 via X1) | 1625 mOsmol kg-1 | 3.6 nM | 
2 |  |  | CCOc1ccc(C[C@H]2NC(=O)CC3(CCC(C)CC3)SSC[C@@H](C(=O)N3CCC[C@H]3C(=O)N[C@@H](CCCN=C(N)N)C(=O)NCC(N)=O)NC(=O)[C@H](CC(N)=O)NC(=O)[C@H](C(C)C)NC(=O)[C@H](Cc3ccccc3)NC2=O)cc1 (stereo partly specified) [listing 1 of 2 here] |  |  | 0.025 mg/kg
3 |  |  | CCOc1ccc(C[C@H]2NC(=O)CC3(CCC(C)CC3)SSC[C@@H](C(=O)N3CCC[C@H]3C(=O)N[C@@H](CCCN=C(N)N)C(N)=O)NC(=O)[C@H](CC(N)=O)NC(=O)[C@H](C(C)C)NC(=O)[C@H](Cc3ccccc3)NC2=O)cc1 (stereo in doubt; 3) |  |  | 0.022 mg/kg
4 |  |  | CCOc1ccc(C[C@H]2NC(=O)CC3(CCCCC3)SSC[C@@H](C(=O)N3CCC[C@H]3C(=O)N[C@@H](CCCN=C(N)N)C(N)=O)NC(=O)[C@H](CC(N)=O)NC(=O)[C@H](C(C)C)NC(=O)[C@H](Cc3ccccc3)NC2=O)cc1 ([dY](Et)FVNCPR-NH2; linker N-5 via X1) |  |  | 0.015 mg/kg
5 |  |  | CCOc1ccc(C[C@H]2NC(=O)CC3(CCCCC3)SSC[C@@H](C(=O)N3CCC[C@H]3C(=O)N[C@@H](CCCN=C(N)N)C(=O)NCC(N)=O)NC(=O)[C@H](CC(N)=O)NC(=O)[C@H](C(C)C)NC(=O)[C@H](Cc3ccccc3)NC2=O)cc1 ([dY](Et)FVNCPRG-NH2; linker N-5 via X1) [listing 1 of 2 here] | 1216 mOsmol kg-1 | 4.6 nM | 
6 | 4.5 nM |  | CCOc1ccc(C[C@@H]2NC(=O)CC3(CCCCC3)SSC[C@H](C(=O)N[C@@H](CCCN=C(N)N)C(=O)N[C@@H](CCCN=C(N)N)C(N)=O)NC(=O)[C@@H](CC(N)=O)NC(=O)[C@H](C(C)C)NC(=O)[C@@H](Cc3ccccc3)NC2=O)cc1 | 469 mOsmol kg-1 | 4.5 nM | 0.0135 mg/kg
7 |  |  | CCOc1ccc(C[C@H]2NC(=O)CC3(CCC(C)CC3)SSC[C@@H](C(=O)N3CCC[C@H]3C(=O)N[C@@H](CCCNC(=N)N)C(N)=O)NC(=O)[C@H](CC(N)=O)NC(=O)[C@H](C(C)C)NC(=O)[C@H](Cc3ccccc3)NC2=O)cc1 (stereo in doubt; 3) | 613 mOsmol kg-1 |  | 
8 |  |  | CCOc1ccc(C[C@H]2NC(=O)CC3(CCCCC3)SSC[C@@H](C(=O)N3CCC[C@H]3C(=O)N[C@@H](CCCN=C(N)N)C(=O)NCC(N)=O)NC(=O)[C@H](CC(N)=O)NC(=O)[C@H](C(C)C)NC(=O)[C@H](Cc3ccccc3)NC2=O)cc1 ([dY](Et)FVNCPRG-NH2; linker N-5 via X1) [listing 2 of 2 here] |  |  | 0.011 mg/kg
9 |  |  | CCOc1ccc(C[C@H]2NC(=O)CC3(CCC(C)CC3)SSC[C@@H](C(=O)N3CCC[C@H]3C(=O)N[C@@H](CCCN=C(N)N)C(N)=O)NC(=O)[C@H](CC(N)=O)NC(=O)[C@H](C(C)C)NC(=O)[C@H](Cc3ccccc3)NC2=O)cc1 (stereo in doubt; 2) |  |  | 0.045 mg/kg
10 |  | 91 mOsmol kg-1 | CCOc1ccc(C[C@H]2NC(=O)CC3(CCC(C)CC3)SSC[C@@H](C(=O)N3CCC[C@H]3C(=O)N[C@@H](CCCNC(=N)N)C(N)=O)NC(=O)[C@H](CC(N)=O)NC(=O)[C@H](C(C)C)NC(=O)[C@H](Cc3ccccc3)NC2=O)cc1 (stereo in doubt; 2) |  |  | 
11 | 4.2 nM |  | CCOc1ccc(C[C@@H]2NC(=O)CC3(CCC(C)CC3)SSC[C@H](C(=O)N[C@@H](CCCN=C(N)N)C(=O)N[C@@H](CCCN=C(N)N)C(N)=O)NC(=O)[C@H](CC(N)=O)NC(=O)[C@H](C(C)C)NC(=O)[C@H](Cc3ccccc3)NC2=O)cc1 (stereo partly specified) | 103 mOsmol kg-1 | 3.9 nM | 0.046 mg/kg
12 |  |  | CCOc1ccc(C[C@H]2NC(=O)CC3(CCC(C)CC3)SSC[C@@H](C(=O)N3CCC[C@H]3C(=O)N[C@@H](CCCN=C(N)N)C(=O)NCC(N)=O)NC(=O)[C@H](CC(N)=O)NC(=O)[C@H](C(C)C)NC(=O)[C@H](Cc3ccccc3)NC2=O)cc1 (stereo partly specified) [listing 2 of 2 here] | 85 mOsmol kg-1 | 4.3 nM | 

Reference: ChEMBL document CHEMBL1124672, “A minor modification of residue 1 in potent vasopressin antagonists dramatically reduces agonist activity” (J Med Chem, 1989)
